Rows were chosen to be rich in hits. Some 1.8% of all compounds tested hit in one or more screens of this group.
AI-2 QS modul = Vibrio harveyi AI-2 quorum sensing modulators, primary screen, JMH597 strain, luminescence/OD600 ratio; Vibrio harveyi JMH597 AI-2 luminescence/OD600 ratio, 9 h; stronger effect = lower value; strain lacks LuxN and CqsS sensors; 0 = neutral-control median; activity change, % at 7.5 µM; hit rate 0.4% among 300,000; in the data active = activity change below about -75%, passing the limit was not always enough;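 also: luminescence divided by OD600 gain over 9 h not by final OD600 alone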
A1 inh = caspase 3/7 activation in MEF A1-2A-BIM cells, primary screen, A1 inhibitor project, cell-based, luminescence, HTS. caspase activation, % (test concentration not listed). AID 2462, 2010. hit rate 0.066% among 330,000. Caspase-Glo 3/7 luminescence, 3 h; percent of clofoctol response, vehicle zero;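 active = over half of replicate activation scores above 10%, or exactly half above 10 with the replicate mean above 10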
LANA-H2A inh = blockers of LANA interaction with H2A/H2B – biochemical, FP readout, HTS, primary screen | inhibition, % (test concentration not listed) | hit rate 0.6% among 320,000 | Protein LANA1 (Human herpesvirus 8 type P (isolate GK18)), Q9QR71 | cell-free LANA-H2A/H2B peptide, fluorescence polarization; in the data active = inhibition mostly above about 10%, no sharp cut-off; inactive = mostly below about 6.7%
HDAC3 inh = HDAC3 deacetylase inhibitors, primary screen, biochemical, fluorescence, cell-free homogeneous; Histone deacetylase 3 (Homo sapiens), O15379; recombinant HDAC3, fluorogenic peptide/trypsin coupled; inhibition, % at 8.3 µM; hit rate 0.15% among 320,000; AID 2718, 2010; in the data active = inhibition above about 26%, passing the limit was not always enough
ATG4B inh = ATG4B protease inhibitors, primary screen, biochemical, fluorescence, uHTS | ATG4B cleavage of LC3-PLA2, NBD-HPC fluorescence, 1 h | inhibition, % at 8.33 µM | hit rate 0.51% among 340,000 | AID 504462, 2011; in the data active = inhibition above about 40%
Target sequence (Q9Y4P1 whole entry, looked up): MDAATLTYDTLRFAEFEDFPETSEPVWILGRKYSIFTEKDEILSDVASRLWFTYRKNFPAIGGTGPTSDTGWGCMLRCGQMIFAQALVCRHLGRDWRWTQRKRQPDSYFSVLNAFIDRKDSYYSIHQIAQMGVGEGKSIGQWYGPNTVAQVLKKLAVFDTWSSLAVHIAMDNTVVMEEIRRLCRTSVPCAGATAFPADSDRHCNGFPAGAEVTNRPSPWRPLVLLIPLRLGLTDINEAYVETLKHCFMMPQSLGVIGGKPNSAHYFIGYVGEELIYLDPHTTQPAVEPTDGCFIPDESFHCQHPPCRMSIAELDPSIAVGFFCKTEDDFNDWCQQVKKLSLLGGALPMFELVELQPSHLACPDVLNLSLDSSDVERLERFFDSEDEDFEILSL
HKDC1 inh = HKDC1 hexokinase inhibitors, primary screen, biochemical, fluorescence, uHTS | hit rate 0.16% among 340,000 | AID 493160, 2011 | recombinant HKDC1, G6PDH/diaphorase resazurin coupled fluorescence | Q2TB90 | inhibition, % at 20 µM;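 active = inhibition above about 35% when tested at 20 µM, limit read from the data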;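 also: plate controls were DMSO wells with enzyme for no effect and DMSO wells lacking enzyme for full effect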
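Material – in-house recombinant HK5 (HKDC1) enzyme · Quantity – HKDC1 at 5 µg/mL · Buffer or medium – pH 8.0 Tris buffer with 10 mM MgCl2 · Reagent – glucose with 1 mM ATP · Dosing – single 20 µM dose · Times – reaction time 90 min, room temperature, protected from light · Technique – resorufin fluorescence at 613 nm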
HKDC1 act conf2 = HKDC1 hexokinase activators, confirmation, biochemical, single concentration; shares compounds with HKDC1 inh; recombinant HKDC1, G6PDH/diaphorase resazurin fluorescence; stronger effect = lower value; inhibition, % at 20 µM; hit rate 14% among 740; AID 504708, 2011;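 active = inhibition at or below a set negative limit, negative inhibition meaning the enzyme was activated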
The depositor's hits bear a star; / = not tested or not shown.

SMILES | AI-2 QS modul | A1 inh | LANA-H2A inh | HDAC3 inh | ATG4B inh | HKDC1 inh | HKDC1 act conf2
O=c1c2ccccc2nc(/C=C/c2cccnc2)n1CCc1ccccc1 | 8 | 0 | 2 | 4 | 12 | 34 | 39
Cc1nn(C)c(C(=O)N2CCN(C(=O)c3ccco3)CC2)c1Br | 15 | 0 | -2 | -12 | -2 | -5 | /
CNC(=O)c1ccccc1NC(=O)C1CC(=O)N(c2ccc(OC)cc2)C1 (stereo not given) | 38 | 1 | 0 | -6 | 1 | -5 | /
O=C(NC1=C(NC2CCS(=O)(=O)C2)C(=O)c2ccccc2C1=O)c1ccccc1 (stereo not given) | 35 | -5 | -10 | 3 | -3 | 53* | 69
CC(C)Oc1ccc(S(=O)(=O)N2CCCCC2)cc1NC(=O)CC1OC(=O)c2ccccc21 (stereo not given) | / | 0 | -7 | -2 | 14 | 1 | /
Cc1[nH]c2ccccc2c1C1=CC(=O)C=CC1=O | / | / | / | / | -7 | 58* | 53
Cc1cc(C(F)F)n2ncc(C(=O)NCCc3ccc(Cl)cc3)c2n1 | -1 | 0 | -7 | 6 | -25 | 39* | 36
CC(=NNC(=S)N1CC2CCC(CC2)C1)c1ccncn1 | / | / | / | / | 2 | -54 | -61*
Cc1ccn2c(=O)nc(SCc3cccc(C(F)(F)F)c3)nc2c1 | 19 | 0 | -3 | 3 | 20 | -3 | /
COc1nc(N)nc2c1ncn2C1OC(CO)CC1O (stereo not given) | / | / | / | / | -9 | -8 | /
COc1ccc(CNc2ncnc3c2[nH]c2cc(OC)c(OC)cc23)cc1 | 13 | 1 | 2 | -12 | -7 | -1 | /
CN(C)c1ccc(C=c2c3ccccc3n3c2cc(-c2ccccc2)[n+]3C)cc1 | / | / | / | / | 37 | 37* | 23
COc1ccccc1Cn1c(=S)[nH]c2cc(C(=O)NCCN(C)C)ccc2c1=O | 11 | 0 | 3 | 10 | -6 | 9 | /
Nc1nc(Cl)c(N)c(NCC2(CO)CC(CCc3ccccc3)C2)n1 (stereo not given) | / | / | / | / | 0 | 42* | 2
COc1ccc(OC)c(C(=O)N(C[C@H]2CC[C@@H]([C@@H]3CC[C@H](CO)O3)O2)C(C(=O)NC(C)(C)C)c2ccc(-c3ccccc3)cc2)c1 (stereo not given in full) | / | / | / | / | -11 | 2 | /
N#CC(C#N)=Cc1cc2ccccc2nc1N1CCCCC1 | 13 | 0 | 3 | -4 | 11 | 38* | 17
COc1ccc(NC(=O)CCNS(=O)(=O)c2ccc3[nH]c(=O)oc3c2)cc1Cl | 27 | 2 | -2 | -10 | -6 | -2 | /
Cc1nc2c(c(=O)c3ccccc3n2C)c(=O)n1-c1ccccc1 | 28 | -1 | -3 | -2 | 6 | 51* | 56
S=C(NCCc1cccc(Cl)c1)NCc1ccccc1 | -35 | -3 | -3 | 7 | / | / | /
CCOC(=O)C(=O)NC1CC=CCC1c1ccc2c(c1)OCO2 (stereo not given) | / | / | / | / | -2 | 2 | /
Cc1c(Cc2ccccc2)sc(NC(=O)Cc2ccccc2)c1C(N)=O | 9 | -3 | 3 | 4 | -4 | -52 | -7
O=C1c2ccccc2C(=O)N1CCC1(O)C(c2ccccc2)=Nc2ccccc21 (stereo not given) | / | / | / | / | -9 | -5 | /
CCOC(=O)C1CCN(C(=O)c2ccc(N(C)S(=O)(=O)c3ccc(OC)cc3)cc2)CC1 | 12 | 0 | 4 | 3 | -5 | -4 | /
COc1cc(N(C)C)ccc1C=c1c2ccccc2n2c1cc(-c1ccccc1)[n+]2C | / | / | / | / | 30 | 41* | 37
O=c1c2ccccc2nc(/C=C/c2cccnc2)n1Cc1ccccc1 | 24 | / | / | / | 18 | 81* | 61
SMILES | AI-2 QS modul | A1 inh | LANA-H2A inh | HDAC3 inh | ATG4B inh | HKDC1 inh | HKDC1 act conf2
COc1ccc(/C=C/c2cc(C(F)(F)F)[nH]c(=O)n2)cc1OC | 6 | 0 | 4 | -23 | 1 | 2 | /
Cc1ccc(S(=O)(=O)N2CCN(C(=O)CN3C(=O)NC4(CCCCC4)C3=O)CC2)c(C)c1 | -3 | 0 | 0 | 1 | -2 | 38* | -18
CCNC(=S)N1CCN(c2ccccn2)CC1 | 12 | 0 | 8 | -10 | -11 | -2 | /
O=C(CSc1nnc(CCCN2C(=O)c3cccc4cccc(c34)C2=O)n1-c1ccccc1)N1CCCCC1 | 12 | 0 | 1 | 3 | -4 | 37* | 48
CCN1C(=O)C2(C(C(=O)c3cc4ccccc4o3)=C(O)C(=O)N2CCCN(C)C)c2ccccc21 (stereo not given) | 16 | 1 | 3 | 2 | -3 | 6 | /
NC1=C(Cl)C(=O)c2ccc(S(N)(=O)=O)cc2C1=O | / | / | / | / | 38 | -134 | -43*
O=C(c1ccco1)N1CCN(C(=O)c2cccn3c(=O)c4c5c(sc4nc23)CCCC5)CC1 | / | / | / | / | -2 | 4 | /
COc1ccc(CCNC(=O)c2cc(C)oc2C)cc1OC | 32 | 0 | -1 | 0 | -1 | -6 | /
O=Nc1c(O)ccc2cc(S(=O)(=O)O)ccc12 | / | / | / | / | -3 | 34 | 15
CCOc1cc(NC(=S)Nc2ccc(Cl)cc2)c(OCC)cc1NC(C)=O | 1 | 1 | -5 | 3 | 4 | 13 | /
COC1(NS(=O)(=O)c2ccc(Br)cc2)C(C)=CC(=O)C=C1C | 20 | 0 | -2 | -4 | -4 | 50* | 26
Cc1c(N=C2C=CC(=O)c3ccccc32)c(=O)n(-c2ccccc2)n1C | 19 | / | / | / | -6 | 42* | 35
O=C(CN1C(=O)NC(CCc2ccccc2)C1=O)Nc1ccccc1C(F)(F)F (stereo not given) | / | 1 | 0 | -5 | 1 | -3 | /
Oc1ccc2ccccc2c1C=Nc1ccccc1Br | 15 | 0 | -5 | 0 | -1 | 38* | 10
CCc1nc2c(c(=O)c3ccccc3n2C)c(=O)n1-c1ccc(F)cc1 | 36 | 0 | -1 | -11 | -4 | 48* | 73
CC(=O)NC1C(=O)N(CCc2ccccc2)c2ccc(Br)cc21 (stereo not given) | / | / | / | / | 0 | -3 | /
CC(SC1=Nc2ccccc2C2CC=NN12)C(=O)NC1(C#N)CCCCC1 (stereo not given) | / | -1 | -4 | 0 | 1 | -2 | /
COc1ccc(C2CC2/C(=N/O)c2ccccc2)cc1 (stereo not given) | 9 | 0 | 0 | 4 | 5 | -6 | /
CCOC(=O)c1cc(C)nc(SC)c1C#N | 17 | -1 | 0 | 6 | -1 | 3 | /

Bioassay records from PubChem.
